XiGFP reactiv: activators of inactive X chromosome reactivation, primary screen, imaging, XiGFP fibroblasts, GFP high-content imaging, set 2; activation, % at 7.58 µM; 360,000 tested, 0.055% active; XiGFP mouse fibroblasts, % GFP-positive cells imaging, 3 d; cells co-treated with 5-aza-dC sensitizer; scaled so ellipticine positive control = 100%;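 active = mean normalized replicate activation at least 10% and every replicate at or above 10%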
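System: 68-5-11 XiGFP fibroblast line | Buffer or medium: DMEM containing 5-aza-dC | Compound: Single point | Times: Compounds 3 days, fix/stain 15 min at room temperature | Benchmarks: Positive control ellipticine, 6 µM final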
Arr AP2 block: inhibitors of beta-arrestin/AP2 binding, primary screen, biochemical, GPCR trafficking, flow cytometry. beta-arrestin 1 C-terminal peptide binding to AP2 beta2-adaptin appendage (human). FITC-arrestin peptide / GST-AP2 beads; AP2 beta2 appendage carries R879A mutation. inhibition, % at 10 µM. 340,000 tested, 0.31% active;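 active = inhibition above a set limit, near 3 SD of compounds lacking own fluorescence, cut at about 54% in these data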
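System: GST-AP2 R879A glutathione beads | Also added: FITC-arrestin peptide, 50 nM | Times: 12 min plus 1 h, RT | Signal: Bead flow cytometry, FITC channel | Buffer or medium: PBS with 0.05% Tween 20 and 0.1% BSA | Read-out basis: Percent drop in bead-associated FITC signal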
NTR1 agonist: agonists of human NTR1, primary screen, imaging, U2OS cells, beta-arrestin-GFP, high content. activation, % at 20 µM. AID 493036, 2011. NTR1-U2OS beta-arrestin-GFP spot imaging, agonist mode. Neurotensin receptor type 1 (Homo sapiens), P30989. 330,000 tested, 0.17% active;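 active = activation at or above 40% of the spot to cytoplasm intensity ratio, with at least 20 cells analyzed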
Target sequence (P30989 whole entry, looked up): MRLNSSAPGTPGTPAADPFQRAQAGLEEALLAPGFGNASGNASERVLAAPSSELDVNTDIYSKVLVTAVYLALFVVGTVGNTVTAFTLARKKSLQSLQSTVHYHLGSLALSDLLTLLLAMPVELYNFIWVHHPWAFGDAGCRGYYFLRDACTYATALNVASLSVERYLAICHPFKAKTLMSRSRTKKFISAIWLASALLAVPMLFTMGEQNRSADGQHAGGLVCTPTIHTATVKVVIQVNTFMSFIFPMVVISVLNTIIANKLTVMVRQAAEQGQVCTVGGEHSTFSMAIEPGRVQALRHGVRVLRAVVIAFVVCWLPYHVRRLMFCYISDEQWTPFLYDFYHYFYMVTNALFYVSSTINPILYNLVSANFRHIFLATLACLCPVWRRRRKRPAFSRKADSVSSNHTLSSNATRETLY
V-ATPase pHluor: regulators of yeast V-ATPase proton pumping, primary screen, pHLuorin cytosolic pH fluorescence. 350,000 tested, 0.37% active. AID 504577, 2011. S. cerevisiae. response, % at 10 µM; in the data active = response mostly above about 7.3%, no sharp cut-off; inactive = mostly below about 5.4%; note: actives read high
MIN6 prolif: inducers of MIN6 beta-cell proliferation, primary screen, ATP luminescence, uHTS; proliferation, % at 10 µM; MIN6 cells proliferation, ATPlite luminescence, 48 h; cells starved in 0.2% serum; 100% = growth in 10% serum; 330,000 tested, 0.29% active; AID 2380, 2010;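 active = compounds whose signal lies at least 3.5 SD above the mean of all wells on their plate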
T cell modulator: modulators of CD8 T cell-vesicle binding, primary screen, mouse 2C CD8+ T cells, flow cytometry; 2C CD8+ T cell-vesicle binding; stronger effect = lower value; response (vesicle binding), % at 7 µM; 330,000 tested, 0.068% active; AID 2052, 2009;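 active = response, share of CD8 T cells binding vesicles, and their 90th percentile fluorescence all below set limits, cut at about 80% in these data, passing the limit was not always enough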;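 note: values below 100% mean blocked vesicle binding to the CD8+ T cells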
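Material: 2C TCR transgenic mouse naive CD8+ T cells, MACS-purified. Also added: QL9-charged Drosophila Ld/ICAM-1/B7-1 vesicles. Timing: binding 1.5 h at 37 °C. Measured by: high-throughput flow cytometry with anti-B7-1 and anti-CD8 staining. Read-out: percent CD8+ FL2 mean versus row control. Controls: Unloaded micro-vesicles (low), QL9 vesicles with 0.7% DMSO (high).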
Arr AP2 CP1: inhibitors of arrestin peptide binding to AP2, confirmation, biochemical, cherry pick 1, flow cytometry beads; 1,300 tested, 2% active; GST-AP2 beads, FITC arrestin peptide binding; GST-fused beta2-adaptin appendage, R879A mutant; shares compounds with Arr AP2 block; inhibition, % at 10 µM;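 active = inhibition above a set limit, roughly 3 SD of non-fluorescent compound noise, cut at about 38% in these data; inactive = inhibition at or below that limit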;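 note: loss of bead fluorescence from 50 nM FITC arrestin peptide bound to appendage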
GST-FITC bead: GST-fluorescein capture on glutathione beads, confirmation, artefact control for arrestin-AP2 inhibitor project, biochemical, cherry pick 1, flow cytometry; AID 588338, 2011; GST-fluorescein binding to GSH beads, fluorescence, counter-screen; inhibition, % at 10 µM; 1,300 tested, 2% active; shares compounds with Arr AP2 block;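 active = inhibition above 50%, about 3 SD of the inhibition seen with non-fluorescent compounds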;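 note: fluorescein maleimide labelled GST captured on 4 micron glutathione beads; higher means more loss of bead fluorescence from quenching or blocked binding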
Numbers stand for hits; n = inactive; x = no result given. Sampled rows, rich in hits. Any-hit rate of the full collection: about 0.89%.

SMILES	XiGFP reactiv	Arr AP2 block	NTR1 agonist	V-ATPase pHluor	MIN6 prolif	T cell modulator	Arr AP2 CP1	GST-FITC bead
O=C1CCCC(O)=C1Sc1ccccc1C(=O)O	n	74.1	n	n	n	n	n	n
CCC(=O)Nc1c(C#N)c2nc3ccccc3nc2n1C1CCCCC1	x	75	n	n	n	n	n	n
C[C@@H]1CN([C@H](C)CO)C(=O)c2cc(NC(=O)CCCCCC(=O)Nc3ccccc3N)ccc2O[C@@H]1CN(C)C(=O)Nc1ccccc1	n	x	x	x	x	x	x	x
Cc1cc(Br)ccc1NC(=O)C1CSC2(C)CCC(=O)N12 (centres undefined)	n	n	n	n	n	n	x	x
C/C=C/c1cnc2c(c1)C(=O)N([C@H](C)CO)C[C@@H](C)[C@@H](CN(C)C(=O)Nc1ccc(F)cc1)O2	n	x	x	x	x	x	x	x
CN(C)C(=O)C[C@H]1C[C@H]2c3cc(NC(=O)C4CCC4)ccc3O[C@H]2[C@H](CO)O1	n	x	x	x	x	x	x	x
COc1ccc(CCC(=O)N2CCN(S(=O)(=O)c3cccc(Cl)c3)CC2)cc1	n	56.1	n	n	n	n	n	n
COCC(=O)N1C[C@H](C)[C@@H](OC)CN(C)C(=O)c2cc(NS(C)(=O)=O)ccc2OC[C@H]1C	n	x	x	x	x	x	x	x
COc1cc2c(cc1NC(=O)Nc1ccccc1)oc1ccccc12	x	n	n	n	n	n	n	n
CC1CC(C)CN(CCCNC(=O)c2ccc(CS(=O)(=O)Cc3ccccc3F)o2)C1 (centres undefined)	x	59	n	n	n	n	n	n
CC1CN(C(=O)COc2ccc3ccccc3c2Br)CC(C)O1 (centres undefined)	n	67	n	n	n	n	n	n
CC1C=NC(S(=O)(=O)N2CC[C@@H]3[C@H]2c2cc(-c4ccc(F)cc4)ccc2N(C)[C@H]3CO)=N1 (some centres undefined)	n	x	x	x	x	x	x	x
O=C(CC(=O)c1ccccc1)Nc1ccc(Cl)cc1	n	n	n	n	n	n	n	n
COc1ccc(CN(C)CC(=O)Nc2cc3oc4ccccc4c3cc2OC)c(OC)c1	n	n	n	n	n	n	n	n
O=C(Nc1cccc(S(=O)(=O)N2CCOCC2)c1)c1ccc(=O)[nH]c1	n	n	n	n	n	n	n	n
O=C(CNC(=O)c1ccc(Br)cc1)Nc1ccc2c(c1)CCC2	n	54	n	n	n	n	n	n
COc1cc(OC)cc(C(=O)NC(C(=O)NNC(=O)c2ccc(C)cc2)C(C)C)c1 (centres undefined)	n	63	n	n	n	n	n	n
COc1ccc(C2=NS(=O)(=O)N(C)C(C(=O)NC3CCCC3)=C2)cc1	n	n	n	n	n	n	x	x
COc1ccc(S(=O)(=O)Nc2cccc3c2O[C@H](CN(C)Cc2ccccc2)[C@@H](C)CN([C@@H](C)CO)C3=O)cc1	n	x	x	x	x	x	x	x
CC(C)Nc1nnc(SC(C)C(=O)Nc2ccc(Cl)cn2)s1 (centres undefined)	n	55	n	n	n	n	n	n
CC(C)NC(=O)N(C)C[C@@H]1Oc2ncc(C#CCC3CCCC3)cc2C(=O)N([C@H](C)CO)C[C@H]1C	n	x	x	x	x	x	x	x
COc1cc2c(cc1OC)/C(=C/C(=O)c1ccccc1)NCC2	n	n	n	n	n	n	x	x
C[C@@H]1CN([C@H](C)CO)C(=O)c2c(c3ccccc3n2C)-c2ccccc2CO[C@@H]1CN(C)CC1CC1	n	x	x	x	x	x	x	x
Cc1ccccc1N1CC2=C(C1=O)C(c1ccccc1)NC(=O)N2C (centres undefined)	n	n	n	n	n	n	x	x
COc1ccc(-c2nc(-c3ccc(Br)o3)no2)cc1OC	n	n	n	x	n	n	x	x
SMILES	XiGFP reactiv	Arr AP2 block	NTR1 agonist	V-ATPase pHluor	MIN6 prolif	T cell modulator	Arr AP2 CP1	GST-FITC bead
Cc1nc(C)c(-c2ccc(SCC(=O)Nc3ccccc3)nn2)s1	n	n	n	n	n	n	x	x
CC12CCC(=O)N1C(C(=O)N1CCN(S(=O)(=O)c3cccc(C(F)(F)F)c3)CC1)CS2 (centres undefined)	n	57	n	n	n	n	n	n
COc1ccc(-c2nc(CCl)cs2)cc1	n	n	n	n	n	n	x	x
CCC(=O)N1CCC2(CC1)CN(Cc1ccc(Cl)cc1)[C@H](CO)c1[nH]c3cc(OC)ccc3c12	n	x	x	x	x	x	x	x
COc1ccc(C(=S)N2CCCC2)cc1Br	n	n	n	n	n	n	x	x
CO[C@@H]1CN(C)C(=O)c2ccc(NC(=O)Nc3ccc4c(c3)OCO4)cc2OC[C@@H](C)N(C(C)=O)C[C@H]1C	n	x	x	x	x	x	x	x
COc1cc(Cl)c(C)cc1NC(=O)c1ccc(S(C)(=O)=O)cc1	n	55	n	n	n	n	n	n
CCOC(=O)c1ccc(NC(=O)C(=O)NCc2ccccn2)cc1	n	n	n	n	n	n	x	x
C[C@H](CO)N1C[C@H](C)[C@@H](CN(C)C)Oc2ccc(NC(=O)Nc3ccc(F)cc3)cc2C1=O	n	x	x	x	x	x	x	x
Cc1c(N=C2N=C(NC(=O)c3cccs3)c3ccccc32)c(=O)n(-c2ccccc2)n1C	n	n	n	n	n	n	x	x
Cc1cccc(NC(=O)CSc2nsc(SCC(=O)Nc3cccc(C)c3)c2C#N)c1	n	n	n	n	n	n	x	x
CCC(=O)N1CC(=O)N2[C@H](CO)[C@@H](c3ccc(C#Cc4cccc(OC)c4)cc3)[C@@H]2C1	n	x	x	x	x	x	x	x
NC(=O)[C@@H]1CCCN1Cc1c(C(=O)N2CCN(C3CCCCC3)CC2)nc2ccccn12	n	54	n	n	n	n	n	n
CCn1c(=O)n(CC)c2cc(N3CCCC3)c(NC(=O)c3ccccc3C)cc21	n	n	n	n	n	n	n	n
COc1cccc(NC(=O)C[C@@H]2CC[C@H]3[C@H](COc4ccc(NC(C)=O)cc4C(=O)N3C)O2)c1	n	x	x	x	x	x	x	x
C[C@H](NC(=O)C[C@@H]1CC[C@H](NC(=O)Nc2ccc3c(c2)OCO3)[C@@H](CO)O1)c1ccccc1	n	x	x	x	x	x	x	x
C=CCN1/C(=C(\C#N)C2=NS(=O)(=O)c3ccccc32)N(C)c2ccccc21	x	55	n	24	n	n	n	n
O=C(c1cc2ccccc2o1)N1CCN(c2ccccc2Cl)CC1	x	n	n	n	n	n	x	x
C/C=C/c1ccc2c(c1)O[C@H](CN(C)C(=O)c1cnccn1)[C@@H](C)CN([C@@H](C)CO)S2(=O)=O	n	x	x	x	x	x	x	x
C[C@@H]1CN([C@H](C)CO)C(=O)c2cc(-c3cncnc3)cnc2O[C@H]1CN(C)C(=O)CN1CCOCC1	n	x	x	x	x	x	x	x

Compound activity deposited in PubChem by several laboratories.
